From ChEMBL document CHEMBL4316644, “Eudesmane Glycosides from Ambrosia artemisiifolia (Common Ragweed) as Potential Neuroprotective Agents” (J Nat Prod, 2019)
Active and inactive are the calls of the source. The rule behind the calls is not given here.

What was measured:
HT-22 [1] = test: Neuroprotective against amyloid beta (42 residues)-induced cell death in mouse HT22 cells transfected with pEGFP-C1/Abeta42 assessed as increase in cell viability at 40 uM measured after 24 hrs by MTT assay; type: functional, cell-based
Outline: (§1)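 HT22 cells seeded at 4000 cells/well for 2–3 h at 37 °C, 5% CO2, then transfected with 0.2 μg pEGFP-C1/Aβ42 plasmid by Lipofectamine 2000. After 10 h, compounds were added in medium, mostly at 40 μM, some at 5 μM or at 10, 20 and 40 μM. Incubation continued 24 h, then MTT (2 mg/mL) viability read-out. Mean ± SD, n = 3, versus untreated Aβ42-transfected cells.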

HT-22 [2] = test: Neuroprotective against amyloid beta (42 residues)-induced cell death in mouse HT22 cells transfected with pEGFP-C1/Abeta42 assessed as increase in cell viability measured after 24 hrs by MTT assay; type: functional, cell-based; outline: as §1
HT-22 [3] = test: Neuroprotective against amyloid beta (42 residues)-induced cell death in mouse HT22 cells transfected with pEGFP-C1/Abeta42 assessed as increase in fluorescence intensity at 40 uM measured after 24 hrs by fluorescence microscopic analysis; type: functional, cell-based
Outline: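 HT22 cells grown on glass coverslips, transfected with Aβ42 plasmid for 10 h. Medium then replaced with fresh medium containing 2% FBS, with or without compounds at 40 μM, for 24 h. Cells washed once with PBS. Fluorescence and bright-field images were captured by fluorescence microscopy to view GFP condensation.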

HT-22 [4] = test: Neuroprotective against amyloid beta (42 residues)-induced cell death in mouse HT22 cells transfected with pEGFP-C1/Abeta42 assessed as decrease in fluorescence intensity at 40 uM measured after 24 hrs by flow cytometry
HT-22 [5] = test: Cytotoxicity against mouse HT22 cells assessed as reduction in cell viability at 40 uM measured after 24 hrs by MTT assay; type: cell-based; details: ht-22, 24 h
Outline: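 Untransfected HT22 mouse hippocampal cells grown in DMEM with 10% FBS and penicillin/streptomycin, seeded at 4000 cells/well, then incubated 24 h. Compounds in DMSO, diluted in serum-free medium (final DMSO 0.1 to 0.2% v/v), applied for 24 h. MTT (2 mg/mL) added for 4 h in the dark, formazan dissolved in DMSO, absorbance read at 550 nm.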

HT-22 [6] = test: Neuroprotective against amyloid beta (42 residues)-induced cell death in mouse HT22 cells transfected with pEGFP-C1/Abeta42 assessed as increase in cell viability up to 80 uM measured after 24 hrs by MTT assay; type: functional, cell-based

Row | SMILES | Activity (HT-22 [1]) | further results
1 | CC(=O)O[C@@H]1C[C@H]2[C@H](C)[C@H]3OC(=O)[C@@H](C)[C@H]3CC[C@]2(C)[C@H]1OC(C)=O | Active | –
2 | C=C1CC[C@@H](O[C@@H]2O[C@H](CO)[C@@H](O)[C@H](O)[C@H]2O)[C@]2(C)CC[C@@H](C(C)C)[C@H](O)[C@@H]12 | Active | –
3 | CC1=CC[C@H](O)[C@@]2(C)[C@@H](O)C[C@@H](C(C)C)[C@@H](O[C@@H]3O[C@H](CO)[C@@H](O)[C@H](O)[C@H]3O)[C@H]12 | Active | Activity (HT-22 [2]): Dose-dependent effect; Activity (HT-22 [3]): Active; Activity (HT-22 [4]): Active
4 | C=C1C(=O)O[C@@H]2[C@H]3C(C)=CC[C@H]3[C@](C)(O)C[C@H](O)[C@@H]12 [CUMAMBRIN B] | – | Activity (HT-22 [5]): Toxic
5 | CC1=CC[C@H](O)[C@@]2(C)[C@@H](OC(=O)C[C@](C)(O)CC(=O)O)C[C@@H](C(C)C)[C@@H](O[C@@H]3O[C@H](CO)[C@@H](O)[C@H](O)[C@H]3O)[C@H]12 | Active | –
6 | O=C(/C=C/c1ccc(O)cc1)NCCCCN(CCCNC(=O)/C=C/c1ccc(O)cc1)C(=O)/C=C/c1ccc(O)cc1 | Active | –
7 | CC1=CC[C@H](OC(=O)C[C@](C)(O)CC(=O)O)[C@@]2(C)[C@@H](O)C[C@@H](C(C)C)[C@@H](O[C@@H]3O[C@H](CO)[C@@H](O)[C@H](O)[C@H]3O)[C@H]12 | Active | –
8 | CC(=O)OC[C@H]1O[C@@H](O[C@@H]2[C@H](C(C)C)C[C@H](OC(=O)C[C@](C)(O)CC(=O)O)[C@]3(C)[C@@H](O)CC=C(C)[C@@H]23)[C@H](O)[C@@H](O)[C@@H]1O | Active | –
9 | C=C(C(=O)O)[C@H]1C[C@]2(C)C(=O)CC[C@]23O[C@H]1C[C@@H]3C | Active | –
10 | C=C1C(=O)O[C@@H]2C[C@@H](C)[C@@H]3C[C@@H](OC(C)=O)[C@H](OC(C)=O)[C@@]3(C)C[C@H]12 | – | Activity (HT-22 [5]): Toxic
11 | C=C1CC[C@@H]2[C@](C)(CO)[C@H](O)CC[C@@]2(C)[C@@H]1C/C=C1/C(=O)OC[C@H]1O | – | Activity (HT-22 [6]): Active
12 | CC1=CC[C@H](O[C@@H]2OC[C@@H](O)[C@H](O)[C@H]2O)[C@@]2(C)[C@@H](O)C[C@@H](C(C)C)[C@@H](O[C@@H]3O[C@H](CO)[C@@H](O)[C@H](O)[C@H]3O)[C@H]12 | Active | Activity (HT-22 [2]): Dose-dependent effect; Activity (HT-22 [3]): Active; Activity (HT-22 [4]): Active
